Tests used:
[1] = target: T1, Carbonic anhydrase 2 (Cryptococcus neoformans) (UniProt Q3I4V7); assay: Activation of Cryptococcus neoformans beta-carbonic anhydrase Can2 by stopped flow CO2 hydration assay
T1 sequence (whole entry): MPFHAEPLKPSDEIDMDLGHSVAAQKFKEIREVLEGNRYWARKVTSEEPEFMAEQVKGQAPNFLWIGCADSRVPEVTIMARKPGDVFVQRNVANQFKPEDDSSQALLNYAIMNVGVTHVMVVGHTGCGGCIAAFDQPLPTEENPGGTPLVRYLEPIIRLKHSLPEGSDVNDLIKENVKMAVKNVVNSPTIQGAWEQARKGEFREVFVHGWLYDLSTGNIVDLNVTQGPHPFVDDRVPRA
How it was run: (§1)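 Recombinant enzyme (prepared as in earlier work) preincubated with activator 15 min at room temperature. Stopped-flow CO2 hydration at 25 °C followed for 10 s, read with phenol red (0.2 mM) at 557 nm. Buffer was 20 mM Tris pH 8.3 with 20 mM NaClO4. CO2 ranged 1.7–17 mM. Initial velocity came from at least six traces of the first 5–10% of reaction, with the uncatalyzed rate subtracted. KA was fitted from activation versus activator concentration, using dilutions from a 10 mM aqueous stock. Mean of at least three determinations.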

[2] = target: T2, Carbonic anhydrase (Candida albicans (strain SC5314 / ATCC MYA-2876) (Yeast)) (UniProt Q5AJ71); assay: Activation of Candida albicans beta-carbonic anhydrase Nce103 by stopped flow CO2 hydration assay; how it was run: as §1
T2 sequence (whole entry): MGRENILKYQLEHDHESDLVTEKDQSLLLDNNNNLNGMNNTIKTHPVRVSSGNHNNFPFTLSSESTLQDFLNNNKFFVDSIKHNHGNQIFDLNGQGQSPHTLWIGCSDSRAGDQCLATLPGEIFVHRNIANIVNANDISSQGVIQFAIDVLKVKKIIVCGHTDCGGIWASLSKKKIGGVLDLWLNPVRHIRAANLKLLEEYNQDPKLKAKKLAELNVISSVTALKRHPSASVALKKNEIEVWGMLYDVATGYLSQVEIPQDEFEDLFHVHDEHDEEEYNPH

[3] = substrate: NCCc1c[nH]cn1; details: Candida albicans; 10 uM
[4] = substrate: NCCc1c[nH]cn1; details: Candida albicans
[5] = substrate: NCCc1c[nH]cn1; details: Cryptococcus neoformans; 10 uM
[6] = substrate: NCCc1c[nH]cn1; details: Cryptococcus neoformans

NCCN1CCNCC1
KA [1]: 44.9 µM
KA [2]: 17.3 µM

NCCc1ccccn1
KA [1]: 46.3 µM
KA [2]: 30.2 µM

NCc1ccccn1
KA [1]: 47 µM
KA [2]: 29.1 µM

N[C@@H](Cc1c[nH]c2ccccc12)C(=O)O
KA [1]: 28.7 µM
KA [2]: 19.2 µM

NCCc1c[nH]cn1
KA [1]: 33.2 µM
KA [2]: 18.4 µM

N[C@@H](Cc1ccccc1)C(=O)O
KA [1]: 44.1 µM
KA [2]: 15.5 µM

N[C@H](Cc1ccccc1)C(=O)O
KA [1]: 45.2 µM
KA [2]: 8.4 µM

CNC[C@@H](O)c1ccc(O)c(O)c1
KA [1]: 32.8 µM
KA [2]: 13.2 µM

NCCc1ccc(O)c(O)c1
KA [1]: 34.6 µM
KA [2]: 18.5 µM

N[C@@H](Cc1ccc(O)cc1)C(=O)O
KA [1]: 29.5 µM
KA [2]: 46.1 µM

N[C@H](Cc1c[nH]cn1)C(=O)O
KA [1]: 47.2 µM
KA [2]: 19.5 µM

NCCc1c[nH]c2ccc(O)cc12
KA [1]: 46.7 µM
KA [2]: 28.6 µM

N[C@@H](Cc1c[nH]cn1)C(=O)O
KA [1]: 45 µM
KA [2]: 24.1 µM

N[C@H](Cc1ccc(O)c(O)c1)C(=O)O
KA [1]: 35.1 µM
KA [2]: 2.5 µM

N[C@H](Cc1c[nH]c2ccccc12)C(=O)O
KA [1]: 42.1 µM
KA [2]: 43 µM

N[C@@H](Cc1ccc(O)c(O)c1)C(=O)O
KA [1]: 43.3 µM
KA [2]: 0.96 µM

Nc1ccc(C[C@H](N)C(=O)O)cc1
KA [1]: 30.4 µM
KA [2]: 23.7 µM

NCCN1CCOCC1
KA [1]: 40.1 µM
KA [2]: 25.4 µM

B1: Carbonic anhydrase (Candida albicans (strain SC5314 / ATCC MYA-2876) (Yeast)), Q5AJ71 (protein)
chain: T2 sequence (whole entry)
kcat [3]: 20.1 ×10⁵ /s
Km [4]: 8.2 mM
kcat [4]: 8 ×10⁵ /s

B2: Carbonic anhydrase 2 (Cryptococcus neoformans), Q3I4V7 (protein)
chain: T1 sequence (whole entry)
kcat [5]: 6.8 ×10⁵ /s
Km [6]: 9 mM
kcat [6]: 3.9 ×10⁵ /s
